Experimental data reported in PMC11607387 (Nature Communications, 2024).

Columns and labels:
RAW264.7 cells = experiment: MTT cytotoxicity on RAW264.7 cells; assay type: cell-based; settings: for cytotoxicity in RAW 264.7 cells: without laser
How it was run: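 RAW264.7 cells seeded at 5 × 10^3/well, grown 24 h, then exposed to preparations across a concentration series. After 4 h, only the laser groups were irradiated (650 nm); all cells were incubated a further 20 h, and viability was read by MTT.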

[1] = DLS size, PDI and zeta potential of nanoparticles; assay type: physicochemical; settings: without dBET6
human MMP-2 = biological target: T1, human MMP-2 (Homo sapiens, UniProt P08253); experiment: MMP-2 responsiveness; assay type: biochemical; settings: human MMP-2, 4 and 24 h, 37 °C, MALDI-TOF-MS
T1 sequence (P08253 110-660): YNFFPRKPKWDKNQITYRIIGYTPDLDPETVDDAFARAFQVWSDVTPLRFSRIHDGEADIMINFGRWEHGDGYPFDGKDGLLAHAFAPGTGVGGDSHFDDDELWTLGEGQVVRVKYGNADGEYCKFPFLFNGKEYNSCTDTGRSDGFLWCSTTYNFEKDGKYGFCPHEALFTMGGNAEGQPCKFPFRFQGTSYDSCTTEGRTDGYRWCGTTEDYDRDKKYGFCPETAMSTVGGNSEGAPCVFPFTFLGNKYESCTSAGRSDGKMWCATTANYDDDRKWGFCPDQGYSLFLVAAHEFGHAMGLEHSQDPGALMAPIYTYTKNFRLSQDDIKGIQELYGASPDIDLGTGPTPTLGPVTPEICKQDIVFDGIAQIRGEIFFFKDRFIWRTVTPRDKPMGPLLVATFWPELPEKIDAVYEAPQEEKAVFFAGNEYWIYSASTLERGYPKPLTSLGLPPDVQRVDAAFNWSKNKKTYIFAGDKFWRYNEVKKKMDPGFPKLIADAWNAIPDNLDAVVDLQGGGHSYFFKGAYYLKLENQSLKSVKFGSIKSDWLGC

4T1 cells [2] = experiment: Cellular uptake by flow cytometry and fluorescence microscopy; assay type: cell-based, murine; settings: flow cytometry, Ce6 5 μg/mL
How it was run: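 4T1 cells (1 × 10^5/well) grown to 80% confluency, exposed to formulations in serum-free 1640 medium at equal Ce6 (5 μg/mL) for 1, 4 or 12 h, then analysed by flow cytometry (n = 3). For microscopy, cells (2 × 10^5/well) on coverslips grown 36 h to 60% confluency, treated likewise, washed with cold PBS, fixed, DAPI-stained (1 μg/ml, 5 min) and imaged.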

4T1 cells [3] = experiment: Wound healing assay; assay type: cell-based, murine; settings: 24 h, cell motility = 1 - wound area at 24 h/wound area at 0 h
How it was run: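 4T1 monolayers in 12-well plates at 80% confluency were scratched with a 10 μL tip and washed three times with cold PBS, then treated with formulations. Laser groups were irradiated after 4 h. At 24 h, cells were fixed, stained with 0.1% crystal violet, and the scratched area imaged by inverted microscope.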

[4] = system: BALB/c nude mice bearing primary tumors of breast cancer; experiment: Biodistribution after intravenous injection; assay type: in vivo; settings: 24 h post intravenous injection, ex vivo
How it was run: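 Tumour-bearing BALB/c nude mice, tumours about 200 mm3 roughly 14 days after cell injection, randomised into four groups (n = 4). Ce6-labelled formulations were given intravenously and imaged on IVIS at 1, 2, 4, 8, 12 and 24 h. At 24 h animals were sacrificed; tumours and major organs were imaged ex vivo, fluorescence semi-quantified, then fixed and frozen-sectioned for imaging.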

[5] = system: BALB/c nude mice bearing breast cancer; experiment: Tumor retention after intra-tumoral injection; assay type: in vivo; settings: 48 h post intra-tumoral injection, ex vivo
How it was run: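 Breast-tumour-bearing BALB/c nude mice received formulations intratumorally. IVIS fluorescence imaging at 5 min and 4, 8, 12, 24, 36 and 48 h post-injection. Tumours and major organs were imaged ex vivo, then fixed, dehydrated and frozen-sectioned for fluorescence imaging.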

[6] = system: mice bearing 4T1-Luc brain-metastatic tumor; experiment: Brain accumulation in brain-metastasis model; settings: ex vivo, 8 h post intravenous injection
How it was run: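 Brain-metastasis model: 4T1-Luc cells (5 × 10^3) implanted stereotactically into right hippocampus. After 10 days, grouped by bioluminescence intensity (n = 4). Formulations given intravenously; IVIS fluorescence imaging at 1, 2, 4 and 8 h. At 8 h, mice sacrificed; brains and major organs imaged ex vivo for fluorescence.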

| Compound | influence on cell viability of RAW264.7 cells (RAW264.7 cells; dBET6 0.25 μg/mL) | size of self-assembled nanoparticles [1] | molecular mass change after incubation with MMP-2 (human MMP-2) | fluorescence signal relative to free Ce6 (cellular uptake) (4T1 cells [2]; 1 h) [fold] | fluorescence signal relative to free Ce6 (cellular uptake) (4T1 cells [2]; 4 h) [fold] | fluorescence signal relative to free Ce6 (cellular uptake) (4T1 cells [2]; 12 h) [fold] | cytotoxicity in RAW 264.7 cells (RAW264.7 cells) | cell mobility (wound healing) (4T1 cells [3]) [%] | tumor fluorescent signal, fold higher than CFPD [4] [fold] | tumor fluorescent signal, fold higher than CPD [4] [fold] | tumor fluorescence intensity, fold stronger than CFPD [5] [fold] | brain fluorescence, fold stronger than CFPD [6] [fold] | brain fluorescence, fold stronger than CPD [6] [fold] | brain fluorescence, fold stronger than Ce6 [6] [fold] |
| --- | --- | --- | --- | --- | --- | --- | --- | --- | --- | --- | --- | --- | --- | --- |
| Cc1sc2c(c1C)C(c1ccc(Cl)cc1)=N[C@@H](CC(=O)NCCCCCCCCNC(=O)COc1cccc3c1C(=O)N(C1CCC(=O)NC1=O)C3=O)c1nnc(C)n1-2 (stereo partly shown) [dBET6, reference compound] | no influence on cell viability | – | – | – | – | – | – | – | – | – | – | – | – | – |
| Ce6-FFRFKGPGLLAGC-PEG-DSPE [CFPD] | – | around 90 nm | no significant change in molecular mass | 5.71 | 3.73 | 3.10 | negligible cytotoxicity | – | – | – | – | – | – | – |
| Ce6-FFRFKGPLGLAGC-PEG-DSPE [CFMPD] | – | around 90 nm | distinct new peaks belonging to the post-enzymatic fragmentation | 6.53 | 4.13 | 3.64 | negligible cytotoxicity | 37.0 | 1.22 | 1.71 | 1.72 | 1.46 | 2.04 | 2.43 |
| Ce6-PEG3400-DSPE [CPD] | – | around 90 nm | – | – | – | – | negligible cytotoxicity | – | – | – | – | – | – | – |
